17 compounds from ChEMBL document CHEMBL1125294, “Chromophore-modified antineoplastic imidazoacridinones. Synthesis and activity against murine leukemias” (J Med Chem, 1992) can be followed below.

Where “and” joins values, the source holds several entries; their conditions need not be identical. Equal entries are not always repeated. Where only a bound is given, the exact number is not on record here.

Data set [1] has as its system Mus musculus. The data set is described as follows: Antineoplastic activity was evaluated in vivo against murine leukemia P388 (i.p./i.p.; days 1-5) and optimum dose was reported. The format is functional. In outline: (§1)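 BDF1 mice given 10^6 P388 lymphocytic leukemia cells ip on day 0, then treated ip on days 1-5 following NCI protocols. Full dose-response runs spanned ineffective to clearly toxic doses. Mean survival time was taken per group of eight mice and expressed as % T/C. The optimal dose is the one giving the highest T/C.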

Another data set has as its system L1210. Description: In vitro inhibitory activity against murine L1210 leukemia. In kind it is functional, cell-based. As to conditions: Mus musculus. In outline:
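Mouse L1210 leukemia cells were grown in RPMI 1640 with 5% fetal calf serum, penicillin and streptomycin, at 37 °C in 5% CO2. Cells were seeded at 5×10^4 cells/mL and exposed to four concentrations of compound dissolved in 50% ethanol.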

Data set [2] has as its system Mus musculus. Description: Antineoplastic activity was evaluated in vivo against murine leukemia P388 (i.p./i.p.; days 1-5) and optimum dose was reported;120. In kind it is functional. In outline: as §1
The nature of data set [3]: Toxicity in CDF1 male mice following a single intraperitoneal administration. The conditions noted are these: CDF1, mouse, in vivo, ip. The format is organism-based. In outline:
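Acute toxicity after one ip dose in male CDF1 mice. The read-out is the LD50, given as preliminary estimates that are either a dose range or a bound in mg/kg.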

For data set [4], the system named is Mus musculus. The data set is described as follows: In vivo % T/C activity was measured against P388 leukemia;250. In kind it is functional. In outline:
as §1

Data set [5] concerns Mus musculus. The data set is described as follows: In vivo % T/C activity was measured against P388 leukemia; 210. The format is functional. In short, it runs like this:
as §1

The test system of data set [6] is Mus musculus. The data set is described as follows: In vivo % T/C activity was measured against P388 leukemia; 290. The format is functional. In outline: as §1
The subject of data set [7] is Mus musculus. The data set is described as follows: In vivo % T/C activity was measured against P388 leukemia; 155. The format is functional. In short, it runs like this: as §1
Data set [8] deals with Mus musculus. Description: In vivo % T/C activity was measured against P388 leukemia. In kind it is functional. In short, it runs like this: as §1

One may read the IC50 as the concentration needed to halve the response being measured. Higher therefore signals weaker potency. In turn, `CCN(CC)CCCNc1ccc2ncn3c4ccc(OC)cc4c(=O)c1c23` showed an Optimal dose with Mus musculus [1] of 150 mg kg-1 injection-1. For the same compound, the IC50 in the data set on L1210 was 1.1 µg/mL and 2.5 µM.

Take `COc1ccc2c(c1)c(=O)c1c(NCCCN(C)C)ccc3nc(C)n2c31`: the Optimal dose in the data set on Mus musculus [1] worked out at 150 mg kg-1 injection-1. Moreover, the 50% inhibitory concentration (IC50) in the data set with L1210 is 1.4 µg/mL and 3.2 µM.

As for `CCN(CC)CCCNc1ccc2ncn3c4ccc(O)cc4c(=O)c1c23`, in the data set with Mus musculus [1], the Optimal dose came to 25 mg kg-1 injection-1. Further, the IC50 with L1210 was 0.08 µg/mL and 180 nM.

For `CCN(CC)CCNc1ccc2nc(C)n3c4ccc(OC)cc4c(=O)c1c23`, in the data set on Mus musculus [2], the Optimal dose was found to be 150 mg kg-1 injection-1. The IC50 in the data set on L1210 is 0.7 µg/mL and 1.55 µM.

Usually LD50 stands for the dose at which mortality reaches 50%. The low end stands for a more toxic substance, the high end for a less toxic substance. For orientation: T/C means the result in the treated group divided by that in the control group, in per cent. Turning to `Cc1nc2ccc(NCCN(C)C)c3c(=O)c4cc(O)ccc4n1c23`, in the data set with Mus musculus [1], the Optimal dose came out at 12.5 mg kg-1 injection-1. The LD50 in [3] turned out to be 250 mg/kg. Moreover, the T/C in the data set with Mus musculus [4] was 200%. Moreover, in the data set on L1210, the IC50 was 0.06 µg/mL and 135 nM.

Consider `CN(C)CCNc1ccc2ncn3c4ccc(O)cc4c(=O)c1c23`, for which the Optimal dose with Mus musculus [1] came to 12.5 mg kg-1 injection-1. The compound further registered a T/C with Mus musculus [5] of 210%. Further, in the data set with L1210, the IC50 was 0.02 µg/mL and 48 nM.

For `COc1ccc2c(c1)c(=O)c1c(NCCCN(C)C)ccc3ncn2c31`, the Optimal dose in the data set on Mus musculus [1] was found to be 150 mg kg-1 injection-1. The IC50 in the data set with L1210 is 3.5 µg/mL and 8.2 µM.

As to `CCN(CC)CCNc1ccc2ncn3c4ccc(OC)cc4c(=O)c1c23`, the Optimal dose with Mus musculus [1] is 100 mg kg-1 injection-1. Moreover, the LD50 in data set [3] came out at 500 mg/kg. The half-inhibitory concentration (IC50) with L1210 was 0.78 µg/mL and 1.8 µM.

In the case of `CN(C)CCCNc1ccc2ncn3c4ccc(O)cc4c(=O)c1c23`, in the data set with Mus musculus [1], the Optimal dose was 5 mg kg-1 injection-1. The 50% inhibitory concentration (IC50) in the data set on L1210 is 0.014 µg/mL and 34 nM.

In the data set on Mus musculus [1], `Cc1nc2ccc(NCCCN(C)C)c3c(=O)c4cc(O)ccc4n1c23` displayed an Optimal dose of 100 mg kg-1 injection-1. Also, the IC50 with L1210 is 0.1 µg/mL and 230 nM.

In turn, `CCN(CC)CCNc1ccc2nc(C)n3c4ccc(O)cc4c(=O)c1c23` had an Optimal dose in the data set with Mus musculus [1] of 75 mg kg-1 injection-1. This compound also yielded an LD50 in data set [3] of 500 mg/kg. Also, the T/C with Mus musculus [6] amounted to 280%. In addition, the concentration for half-maximal inhibition (IC50) in the data set with L1210 was 0.11 µg/mL and 250 nM.

Regarding `CCN(CC)CCCNc1ccc2nc(C)n3c4ccc(OC)cc4c(=O)c1c23`, the Optimal dose in the data set with Mus musculus [1] came out at 150 mg kg-1 injection-1. Also, in the data set on L1210, the IC50 is 0.7 µg/mL and 1.4 µM.

Regarding `COc1ccc2c(c1)c(=O)c1c(NCCN(C)C)ccc3ncn2c31`, in the data set with Mus musculus [1], the Optimal dose is 100 mg kg-1 injection-1. Further, the IC50 in the data set on L1210 was 0.65 µg/mL and 1.65 µM.

Compound `CCN(CC)CCCNc1ccc2nc(C)n3c4ccc(O)cc4c(=O)c1c23` registered an Optimal dose with Mus musculus [1] of 25 mg kg-1 injection-1. Besides, the IC50 in the data set with L1210 is 0.4 µg/mL and 890 nM. Further, in the data set with Mus musculus [7], the T/C was 150%.

The compound `COc1ccc2c(c1)c(=O)c1c(NCCN(C)C)ccc3nc(C)n2c31` had an Optimal dose in the data set with Mus musculus [1] of 150 mg kg-1 injection-1. For the same compound, in the data set on L1210, the IC50 was 0.34 µg/mL and 770 nM.

`O=C1c2ccccc2C(=O)c2c(NCCNCCO)ccc(NCCNCCO)c21` [AMETANTRONE] came in with an Optimal dose in the data set on Mus musculus [1] of 12.5 mg kg-1 injection-1. This compound showed a T/C with Mus musculus [8] of 300%. For the same compound, in the data set on L1210, the IC50 was 1.77 µg/mL and 3.65 µM.

In turn, `CCN(CC)CCNc1ccc2ncn3c4ccc(O)cc4c(=O)c1c23` [C-1311] displayed an Optimal dose in the data set with Mus musculus [1] of 5 mg kg-1 injection-1. Further, the 50% lethal dose (LD50) in data set [3] was over 200 mg/kg. The IC50 with L1210 is 0.013 µg/mL and 31 nM.
